IC50 data for two molecules are collected here from ChEMBL document CHEMBL4304758, “Development of Peptide-Based Sirtuin Defatty-Acylase Inhibitors Identified by the Fluorescence Probe, SFP3, That Can Efficiently Measure Defatty-Acylase Activity of Sirtuin” (J Med Chem, 2019).

Assay [1] concerns the target T1, NAD-dependent protein deacetylase sirtuin-2 (Homo sapiens, UniProt Q8IXJ6).
T1 sequence (Q8IXJ6 whole entry): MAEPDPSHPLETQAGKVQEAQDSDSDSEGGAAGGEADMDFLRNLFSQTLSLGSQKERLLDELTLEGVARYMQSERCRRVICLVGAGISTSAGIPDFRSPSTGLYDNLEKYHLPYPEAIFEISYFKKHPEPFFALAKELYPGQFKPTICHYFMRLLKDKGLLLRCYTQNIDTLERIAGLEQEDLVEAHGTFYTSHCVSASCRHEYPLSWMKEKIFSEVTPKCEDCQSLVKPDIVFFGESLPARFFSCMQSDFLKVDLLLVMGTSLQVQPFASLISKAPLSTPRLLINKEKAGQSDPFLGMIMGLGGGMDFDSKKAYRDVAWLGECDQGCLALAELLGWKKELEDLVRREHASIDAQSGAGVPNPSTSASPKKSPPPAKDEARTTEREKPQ
Put plainly: Inhibition of recombinant human SIRT2 defatty-acylase activity using SFP3 as substrate measured at 5 mins interval for 60 mins in presence of NAD+ by fluorescence assay.

The target in assay [2] is T1, NAD-dependent protein deacetylase sirtuin-2. Briefly: Inhibition of recombinant human SIRT2 demyristoylase activity using p53(Myr)-AMC as substrate measured after 3 hrs in presence of NAD+ and trypsin by fluorescence assay.
For assay [3] the target is unchanged. Put plainly: Inhibition of recombinant human SIRT2 deacylation activity using Fluor de Lys Sirt2 as substrate measured at 5 mins interval for 30 mins in presence of NAD+ by fluorescence assay.
Assay [4] has as its target T2, NAD-dependent protein deacetylase sirtuin-1 (Homo sapiens, UniProt Q96EB6).
T2 sequence (Q96EB6 whole entry): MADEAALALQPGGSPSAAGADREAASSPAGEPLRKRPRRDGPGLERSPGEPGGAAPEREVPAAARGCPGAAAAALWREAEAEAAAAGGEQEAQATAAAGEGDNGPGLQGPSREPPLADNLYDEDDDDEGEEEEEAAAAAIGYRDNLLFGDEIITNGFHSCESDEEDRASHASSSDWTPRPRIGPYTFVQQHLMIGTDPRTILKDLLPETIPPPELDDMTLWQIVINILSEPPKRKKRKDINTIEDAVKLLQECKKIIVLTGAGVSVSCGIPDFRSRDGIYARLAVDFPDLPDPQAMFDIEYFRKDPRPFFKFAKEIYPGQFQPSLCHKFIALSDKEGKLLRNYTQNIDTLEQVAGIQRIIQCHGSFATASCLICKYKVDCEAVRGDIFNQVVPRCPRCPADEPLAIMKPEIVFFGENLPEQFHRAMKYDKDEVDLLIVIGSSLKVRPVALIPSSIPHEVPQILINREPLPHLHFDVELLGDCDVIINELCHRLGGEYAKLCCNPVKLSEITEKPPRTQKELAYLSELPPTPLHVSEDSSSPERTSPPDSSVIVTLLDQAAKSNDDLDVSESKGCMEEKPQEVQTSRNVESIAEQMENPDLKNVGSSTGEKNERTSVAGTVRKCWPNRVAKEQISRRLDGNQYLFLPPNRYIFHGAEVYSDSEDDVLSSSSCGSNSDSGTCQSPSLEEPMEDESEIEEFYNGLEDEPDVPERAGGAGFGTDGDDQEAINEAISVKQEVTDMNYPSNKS
Put plainly: Inhibition of recombinant human C-terminal His6-tagged SIRT1 (Met1 to Ser747 residues) defatty-acylase activity expressed in Escherichia coli using SFP3 as substrate measured at 5 mins interval for 60 mins in presence of NAD+ by fluorescence assay.

For assay [5], the target named is T3, NAD-dependent protein deacetylase sirtuin-3, mitochondrial (Homo sapiens, UniProt Q9NTG7).
T3 sequence (Q9NTG7 whole entry): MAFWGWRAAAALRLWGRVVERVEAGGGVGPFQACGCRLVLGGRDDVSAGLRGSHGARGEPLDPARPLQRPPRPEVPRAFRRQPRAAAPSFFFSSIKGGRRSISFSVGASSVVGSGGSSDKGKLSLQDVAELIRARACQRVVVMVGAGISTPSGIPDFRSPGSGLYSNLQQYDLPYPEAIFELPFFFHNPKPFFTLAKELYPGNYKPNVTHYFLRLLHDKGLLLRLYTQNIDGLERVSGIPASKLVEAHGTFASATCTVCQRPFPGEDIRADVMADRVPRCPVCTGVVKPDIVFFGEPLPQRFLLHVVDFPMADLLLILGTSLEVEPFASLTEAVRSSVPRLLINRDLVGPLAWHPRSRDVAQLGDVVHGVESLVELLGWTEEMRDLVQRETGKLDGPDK
Briefly: Inhibition of recombinant human SIRT3 (118 to 399 residues) defatty-acylase activity expressed in Escherichia coli using SFP3 as substrate measured at 5 mins interval for 60 mins in presence of NAD+ by fluorescence assay.

The target of assay [6] is T1, NAD-dependent protein deacetylase sirtuin-2. Put plainly: Inhibition of recombinant human SIRT2 deacylation activity expressed in Escherichia coli Rosetta2 using Fluor-de-Lys-SIRT2 deacetylase substrate measured after 2 hrs by fluorescence assay.
Assay [7] has as its target NAD-dependent protein deacylase sirtuin-6 (Homo sapiens, UniProt Q8N6T7). Put plainly: Inhibition of recombinant human N-terminal polyhis-tagged SIRT6 (1 to 355 residues) defatty-acylase activity expressed in Escherichia coli using SFP3 as substrate measured at 5 mins interval for 60 mins in presence of NAD+ by fluorescence assay. The method, boiled down: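 SIRT6 at 48 nM final with 2.5 μM SFP3 and 500 μM NAD⁺ in Tris-HCl pH 8.0 buffer with 150 mM NaCl, 1 mM DTT, 0.05% Triton X-100, final 0.2% DMSO. Enzyme added last. Fluorescence Ex 485/Em 535 nm read every 5 min for 60 min at 37 °C.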

For assay [8], the target named is T2, NAD-dependent protein deacetylase sirtuin-1. Briefly: Inhibition of recombinant human C-terminal His6-tagged SIRT1 (Met1 to Ser747 residues) demyristoylase activity expressed in Escherichia coli using p53(Myr)-AMC as substrate measured after 3 hrs in presence of NAD+ and trypsin by fluorescence assay. An outline of the steps: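 SIRT1 at 14 nM final with 50 μM p53(Myr)-AMC and 500 μM NAD⁺ in Tris-HCl pH 8.0/NaCl/DTT/Triton buffer, 0.5% DMSO, 3 h at room temperature. Trypsin (100 nM final) plus nicotinamide (1 mM final) then added. Fluorescence Ex 355/Em 460 nm read every 5 min for 20 min at 37 °C. n = 3.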

Assay [9] has as its target T3, NAD-dependent protein deacetylase sirtuin-3, mitochondrial. Put plainly: Inhibition of recombinant human SIRT3 (118 to 399 residues) demyristoylase activity expressed in Escherichia coli using p53(Myr)-AMC as substrate measured after 3 hrs in presence of NAD+ and trypsin by fluorescence assay.

Where a name gives a salt, the structure may show the parent alone. Non-standard residues stand in square brackets, D forms with d. Residues, ends and D or L forms follow the SMILES beside them. *: point of attachment. Lys(thiomyristoyl) = CCCCCCCCCCCCCC(=S)NCCCC[C@H](N)C(=O)O; Tfa = O=C(C(F)(F)F)* A value given as a limit tells only on which side of the number the result lay.

NAD-dependent protein deacylase sirtuin-6, sequence (Q8N6T7 whole entry, the tested form may be a part): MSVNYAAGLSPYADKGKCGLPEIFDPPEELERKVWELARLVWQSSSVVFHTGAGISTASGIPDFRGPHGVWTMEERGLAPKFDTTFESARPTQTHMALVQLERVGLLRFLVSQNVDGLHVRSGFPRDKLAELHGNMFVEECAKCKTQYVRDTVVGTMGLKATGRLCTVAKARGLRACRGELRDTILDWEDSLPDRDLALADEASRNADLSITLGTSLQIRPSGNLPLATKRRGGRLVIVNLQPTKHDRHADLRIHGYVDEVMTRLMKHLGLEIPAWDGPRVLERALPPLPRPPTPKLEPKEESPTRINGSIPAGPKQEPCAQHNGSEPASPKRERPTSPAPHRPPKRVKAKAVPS

A word on the IC50: it is the point on the concentration scale where inhibition reaches its midpoint. `CC[C@H](C)[C@H](NC(=O)[C@H](CCCNC(=N)N)NC(C)=O)C(=O)N[C@@H](CCCCNC(=O)C(F)(F)F)C(=O)N[C@@H](CCCNC(=N)N)C(=O)N[C@@H](Cc1ccc(O)cc1)C(N)=O` (Ac-RIK(Tfa)RY-NH2): the IC50 was 0.32 µM in assay [1]; 1.1 µM in assay [2]; 0.067 µM in assay [3]; more than 2 µM in [4]; 0.54 µM in assay [5]; 0.031 µM in assay [6].
On to `CCCCCCCCCCCCCC(=S)NCCCC[C@H](NC(=O)[C@@H](NC(=O)[C@H](CCCNC(=N)N)NC(C)=O)[C@@H](C)CC)C(=O)N[C@@H](CCCNC(=N)N)C(=O)N[C@@H](Cc1ccc(O)cc1)C(N)=O` (Ac-RI[Lys(thiomyristoyl)]RY-NH2), for which the IC50 is 0.022 µM in assay [1]; 0.044 µM in assay [2]; 0.11 µM in assay [3]; 0.33 µM in assay [4]; 0.046 µM in assay [5]; 0.25 µM in [7]. Further, the IC50 in assay [8] amounted to 0.026 µM; in assay [9], 0.13 µM.
